# Source: ChEMBL document CHEMBL4387704, “Design, synthesis and biological evaluation of novel isoindolinone derivatives as potent histone deacetylase inhibitors” (Eur J Med Chem, 2019)
# Activity calls are given as the source filed them. The rule behind the calls is not given here.
# How the values were obtained:
# [1] = target: Histone deacetylase 5 (Homo sapiens) (UniProt Q9UQL6); experiment: Inhibition of HDAC5 (unknown origin) using Fluor de Lys substrate by fluorescence assay relative to control
# How it was run: (§1)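 Recombinant HDAC isoform assays run by a contract lab. Compounds in DMSO, 10-dose IC50 mode, 3-fold serial dilution from 50 μM. Duplicate runs; IC50 from curve fitting.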
# [2] = target: Polyamine deacetylase HDAC10 (Homo sapiens, UniProt Q969S8); experiment: Inhibition of HDAC10 (unknown origin) using Fluor de Lys substrate by fluorescence assay relative to control; how it was run: as §1
# MOLT-4 = experiment: Growth inhibition of human MOLT4 cells assessed as cell growth inhibition at 10 uM incubated for 48 hrs by sulforhodamine B assay; format: functional; settings: MOLT-4, 48 h, read-out: GI
# EKVX = experiment: Growth inhibition of human EKVX cells assessed as cell growth inhibition at 10 uM incubated for 48 hrs by sulforhodamine B assay; format: functional; settings: read-out: GI
# SF-295 = experiment: Growth inhibition of human SF295 cells assessed as cell growth inhibition at 10 uM incubated for 48 hrs by sulforhodamine B assay; format: functional; settings: SF-295, 48 h, read-out: GI
# MDA-MB-468 = experiment: Growth inhibition of human MDA-MB-468 cells assessed as cell growth inhibition at 10 uM incubated for 48 hrs by sulforhodamine B assay; format: functional; settings: MDA-MB-468, 48 h, read-out: GI
# BT-549 = experiment: Growth inhibition of human BT549 cells assessed as cell growth inhibition at 10 uM incubated for 48 hrs by sulforhodamine B assay; format: functional; settings: BT-549, 48 h, read-out: GI
# [3] = Metabolic stability in dog liver microsomes assessed as internal clearance at 1 uM preincubated for 10 mins followed by NADPH addition measured upto 60 mins by LC-MS/MS analysis; format: ADME, Canis lupus familiaris, Microsome; settings: read-out: CLH
# How it was run: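 Liver microsomes from male SD rat, dog or human at 0.5 mg/mL in 100 mM potassium phosphate pH 7.4 with 1 μM compound. Prewarmed 37 °C 10 min, started with 1 mM NADPH. Stopped at 0, 5, 10, 20, 40, 60 min with cold methanol containing glibenclamide internal standard; supernatant by LC–MS/MS; T1/2 and CLint derived.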
# Chain of Polyamine deacetylase HDAC10 (Q969S8 whole entry): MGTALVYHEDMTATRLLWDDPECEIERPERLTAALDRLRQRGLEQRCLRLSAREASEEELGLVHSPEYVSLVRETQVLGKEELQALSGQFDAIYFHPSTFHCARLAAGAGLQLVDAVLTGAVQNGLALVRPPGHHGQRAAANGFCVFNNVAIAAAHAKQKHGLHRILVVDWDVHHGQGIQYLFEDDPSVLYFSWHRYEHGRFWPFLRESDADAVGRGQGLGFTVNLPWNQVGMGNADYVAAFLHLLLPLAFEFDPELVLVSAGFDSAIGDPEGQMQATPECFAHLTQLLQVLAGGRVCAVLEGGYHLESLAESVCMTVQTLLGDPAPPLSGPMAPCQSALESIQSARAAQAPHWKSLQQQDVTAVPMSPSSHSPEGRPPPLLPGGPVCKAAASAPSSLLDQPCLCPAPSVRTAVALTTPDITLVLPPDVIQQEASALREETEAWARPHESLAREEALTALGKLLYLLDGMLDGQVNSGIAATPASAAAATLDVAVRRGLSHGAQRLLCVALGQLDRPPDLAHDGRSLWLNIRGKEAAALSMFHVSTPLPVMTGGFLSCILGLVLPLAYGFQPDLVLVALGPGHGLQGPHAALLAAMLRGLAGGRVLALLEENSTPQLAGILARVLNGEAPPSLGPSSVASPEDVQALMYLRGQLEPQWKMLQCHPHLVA
# Chain of Histone deacetylase 5 (Homo sapiens) (Q9UQL6 whole entry, canonical isoform): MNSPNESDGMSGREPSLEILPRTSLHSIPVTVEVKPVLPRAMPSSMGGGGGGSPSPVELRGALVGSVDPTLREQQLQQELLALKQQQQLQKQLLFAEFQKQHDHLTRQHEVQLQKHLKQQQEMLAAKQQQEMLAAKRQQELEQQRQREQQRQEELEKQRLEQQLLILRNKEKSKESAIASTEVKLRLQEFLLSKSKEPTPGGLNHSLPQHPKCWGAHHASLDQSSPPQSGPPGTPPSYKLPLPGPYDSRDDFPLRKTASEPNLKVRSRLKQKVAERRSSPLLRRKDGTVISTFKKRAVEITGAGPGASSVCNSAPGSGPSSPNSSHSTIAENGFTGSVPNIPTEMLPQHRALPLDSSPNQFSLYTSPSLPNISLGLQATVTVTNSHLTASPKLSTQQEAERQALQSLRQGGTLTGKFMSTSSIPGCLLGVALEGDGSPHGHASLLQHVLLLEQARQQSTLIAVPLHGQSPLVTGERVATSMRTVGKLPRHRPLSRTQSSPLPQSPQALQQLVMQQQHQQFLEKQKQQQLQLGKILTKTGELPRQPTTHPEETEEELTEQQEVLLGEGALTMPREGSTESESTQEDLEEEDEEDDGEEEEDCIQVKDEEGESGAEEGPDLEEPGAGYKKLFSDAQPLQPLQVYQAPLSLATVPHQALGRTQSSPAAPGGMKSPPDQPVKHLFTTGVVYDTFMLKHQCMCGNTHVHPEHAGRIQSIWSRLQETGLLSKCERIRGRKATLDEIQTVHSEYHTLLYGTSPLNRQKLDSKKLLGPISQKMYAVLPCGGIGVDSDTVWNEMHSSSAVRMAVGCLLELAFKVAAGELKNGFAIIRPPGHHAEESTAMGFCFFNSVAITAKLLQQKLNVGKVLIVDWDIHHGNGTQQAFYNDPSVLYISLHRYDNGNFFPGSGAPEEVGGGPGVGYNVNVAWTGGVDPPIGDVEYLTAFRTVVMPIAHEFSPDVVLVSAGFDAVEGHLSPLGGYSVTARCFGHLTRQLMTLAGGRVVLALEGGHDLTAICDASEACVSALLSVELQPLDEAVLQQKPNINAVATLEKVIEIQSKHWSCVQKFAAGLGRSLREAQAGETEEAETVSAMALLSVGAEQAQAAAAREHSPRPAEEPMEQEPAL
smiles,measurement,setting,value
Nc1cc(F)ccc1NC(=O)c1ccc(CNC(=O)/C=C2\NC(=O)c3ccccc32)cc1,inhibition,[1],inactive
same,IC50,[2],950 nM
same,inhibition of growth at 10 µM,MOLT-4,63%
same,inhibition of growth at 10 µM,EKVX,11.7%
same,inhibition of growth at 10 µM,SF-295,16.2%
same,inhibition of growth at 10 µM,MDA-MB-468,9.71%
same,inhibition of growth at 10 µM,BT-549,6.06%
same,microsomal CLint at 1 µM,[3],6.92 µL/min/mg
